Reference: ChEMBL document CHEMBL1151726, “Interactions of antiviral indolo[2,3-b]quinoxaline derivatives with DNA” (2008)
Values joined by “and” are separate entries in the source; they are usually repeats but may differ in a detail not shown here. Equal values may be shown once. Active and inactive are the calls of the source. No cut-off for these calls is given here.

How the values were obtained:
Human betaherpesvirus 5 = test: Antiviral activity against human cytomegalovirus; format: functional
[1] = Ratio of binding constant K for 3 base pair binding site poly(dA-dT)2 DNA to binding constant K for calf thymus DNA
DNA [2] = test: Binding affinity to calf thymus DNA assessed as drug-DNA intercalation at 5 to 10 uM by absorption spectra analysis; format: nucleic-acid assay; conditions: Bos taurus
How it was run: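 Ligands at 10 µM (monomeric) or 5 µM (dimeric) mixed 1:1 by volume with ct-DNA, 160 µM bases, in 10 mM phosphate pH 7.5, total Na+ 100 mM. Absorption spectra recorded at room temperature, several scans averaged.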

Nucleic Acid = test: Binding affinity to poly(dA-dT)2 DNA assessed as drug-DNA intercalation at 5 to 10 uM by emission spectra analysis; format: nucleic-acid assay
How it was run: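 Emission spectra recorded with and without poly(dA-dT)2 at 100 µM bases. Ligand at 10 µM (monomeric) or 5 µM (dimeric), room temperature, 10 mM phosphate pH 7.5, total Na+ 100 mM.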

[3] = Ratio of binding constant K for poly(dA-dT)2 DNA to binding constant K for calf thymus DNA
[4] = Ratio of binding constant K for 4 base pair binding site poly(dA-dT)2 DNA to binding constant K for calf thymus DNA
[5] = Ratio of binding constant K for 2 base pair binding site poly(dA-dT)2 DNA to binding constant K for calf thymus DNA
DNA [6] = test: Binding affinity to calf thymus DNA assessed as drug-DNA intercalation at 5 to 10 uM by linear dichroism analysis; format: nucleic-acid assay; conditions: Bos taurus
How it was run: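 Flow linear dichroism with calf thymus DNA at 160 µM bases, ligand 10 µM (monomeric) or 5 µM (dimeric), 10 mM phosphate pH 7.5, Na+ 100 mM, room temperature. Spectra taken over 200–650 nm and baseline-corrected by subtracting the non-oriented sample spectrum.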

Row | SMILES | inhibition (INH) (Human betaherpesvirus 5) [%] | Activity (DNA [2]) | Activity (Nucleic Acid) | also measured
1 | C[N+](C)(CCC[N+](C)(C)CCn1c2ccccc2c2nc3ccccc3nc21)CCn1c2ccccc2c2nc3ccccc3nc21.[Br-].[Br-] | 100 | Active | Active | Ratio [1]: 1.9
2 | Cc1cc2nc3c4ccccc4n(CCN(C)C)c3nc2cc1C [listing 1 of 2 here] | 20 |  |  | 
3 | Cc1cc2nc3c4cc(N)ccc4n(CCN(C)C)c3nc2cc1C.Cl | 100 | Active | Active | Ratio [3]: 1.7
4 | Cc1cc2nc3c4ccccc4n(CCN(C)C)c3nc2cc1C.Cl | 100 |  |  | 
5 | C[N+](C)(CCCCCC[N+](C)(C)CCn1c2ccccc2c2nc3ccccc3nc21)CCn1c2ccccc2c2nc3ccccc3nc21.[Br-].[Br-] | 100 | Active | Active | Ratio [4]: 3
6 | Cc1cc2nc3c4ccccc4n(CCN(C)C)c3nc2cc1C [listing 2 of 2 here] |  | Active | Active | Ratio [5]: 1.8 and 2.4; Activity (DNA [6]): inactive
7 | Cc1cc2nc3c4ccccc4n(CCN(C)C)c3nc2cc1C.I | 100 |  |  | 
8 | Nc1nc2c(ncn2COC(CO)CO)c(=O)[nH]1 [GANCICLOVIR] | 30 |  |  | 
